Screens as filed in PubChem BioAssay.
An excerpt weighted towards active compounds, which were near 5.8% of everything screened.
T cruzi growth-1: T. cruzi intracellular proliferation inhibitors, primary screen, cell-based, beta-gal Tulahuen parasites, NIH3T3 host, luminescence. T. cruzi beta-gal in NIH3T3, GalScreen luminescence, 90 h. inhibition, % at 8.34 µM. 77,000 compounds, 5.9% hits. AID 624255, 2012;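 active means mean inhibition above about 93%, with at least 55% of replicates each passing it, limit read from the data, passing the limit was not always enough; inconclusive means only one of those two conditions holds; inactive means neither condition holds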
Pf Dd2 growth: P. falciparum Dd2 growth inhibitors, primary screen, SYBR Green fluorescence, single dose replicates. 94,000 compounds, 2.3% hits. AID 1159554, 2015. activity change, % at 10 µM. 72 h; active compounds read low; in the data active means activity change below about -80%; inconclusive means no clear call, values can overlap the other calls
IDH1 mut inh: inhibitors of IDH1 R132H reductase, primary screen, biochemical, plate reader, single point. Isocitrate dehydrogenase [NADP] cytoplasmic (Homo sapiens), O75874. diaphorase/resazurin fluorescence, 60 min. inhibition, % at 10 µM. 70,000 compounds, 0.18% hits; in the data active means inhibition above about 34%; inconclusive means no clear call, values can overlap the other calls; inactive means below about 11%
Target sequence (O75874 whole entry R132H): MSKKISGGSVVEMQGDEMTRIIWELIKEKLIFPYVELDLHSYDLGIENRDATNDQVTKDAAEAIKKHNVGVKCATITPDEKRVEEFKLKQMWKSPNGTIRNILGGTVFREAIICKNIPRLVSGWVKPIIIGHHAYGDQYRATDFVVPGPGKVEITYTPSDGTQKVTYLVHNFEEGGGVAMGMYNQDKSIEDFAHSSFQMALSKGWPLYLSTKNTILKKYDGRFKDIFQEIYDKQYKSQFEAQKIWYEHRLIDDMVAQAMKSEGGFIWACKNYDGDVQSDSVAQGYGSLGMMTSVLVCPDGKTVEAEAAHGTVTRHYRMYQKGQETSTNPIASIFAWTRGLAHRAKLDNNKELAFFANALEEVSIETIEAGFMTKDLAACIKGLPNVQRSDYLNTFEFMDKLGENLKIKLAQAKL
KDM4C inh: inhibitors of GASC-1 (KDM4C) histone demethylase, primary screen, biochemical, single concentration HTS; inhibition, % at 12.5 µM; Lysine-specific demethylase 4C (Homo sapiens), Q9H3R0; 96,000 compounds, 0.15% hits; AID 720574, 2013; GST-KDM4C 2-372, H3K9me3 peptide, LANCE TR-FRET;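 active means mean replicate inhibition above about 25%, with at least 55% of replicates also reaching it, limit read from the data, passing the limit was not always enough; inconclusive means only one of those two conditions met; inactive means neither condition met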
Target sequence (Q9H3R0 2-372 limits assumed): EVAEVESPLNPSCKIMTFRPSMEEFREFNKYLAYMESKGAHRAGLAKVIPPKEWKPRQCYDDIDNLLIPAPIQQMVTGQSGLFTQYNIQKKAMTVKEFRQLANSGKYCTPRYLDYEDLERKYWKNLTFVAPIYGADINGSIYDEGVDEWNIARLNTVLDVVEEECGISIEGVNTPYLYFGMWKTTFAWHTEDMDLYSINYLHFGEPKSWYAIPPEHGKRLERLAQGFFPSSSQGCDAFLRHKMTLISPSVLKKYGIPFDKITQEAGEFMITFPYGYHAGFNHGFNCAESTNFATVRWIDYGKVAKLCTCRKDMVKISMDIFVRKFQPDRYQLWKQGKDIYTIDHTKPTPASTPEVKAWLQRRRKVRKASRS
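material = GST-tagged GASC-1 (JMJD2C) catalytic fragment, aa 2-372 | amount = enzyme final amount 10 nM | medium = HEPES buffer, pH 7.5, plus ascorbate | also added = H3K9me3 peptide substrate, Fe(II), 2-oxoglutarate | dosing = single dose | times = 30 min demethylation and 1 h detection at room temperature | detection = LANCE TR-FRET | read-out basis = Fall in 671/618 emission ratio as inhibition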
T cruzi growth-2: T. cruzi intracellular proliferation inhibitors, confirmation, cell-based, NIH3T3 host, beta-gal parasite, luminescence, cherry-pick; AID 651739, 2012; 5,600 compounds, 72% hits; inhibition, % at 8.35 µM; shares compounds with T cruzi growth-1; T. cruzi beta-gal in NIH3T3, GalScreen luminescence, 90 h;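 active means mean replicate inhibition above about 95% and at least 55% of replicates individually reaching it, limit read from the data; inconclusive means only one of the two criteria is met; inactive means neither criterion is met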
T cruzi growth-3: inhibitors of intracellular T. cruzi replication, confirmation, NIH3T3 host cells, beta-gal parasites, cherry-pick, set 2; shares compounds with T cruzi growth-1; T. cruzi beta-gal in NIH3T3, GalScreen luminescence, 90 h; inhibition, % at 2.09 µM; 5,600 compounds, 21% hits;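 active means mean inhibition above about 95%, with at least 55% of replicates also reaching it, limit read from the data; inconclusive means meets just one of the two conditions; inactive means meets neither condition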
3T3 cytotox: cytotoxicity in mouse NIH/3T3 fibroblasts, confirmation, cytotoxicity control for T. cruzi proliferation inhibitor project, cell-based, cherry-pick, single point; shares compounds with T cruzi growth-1; NIH/3T3 viability, CellTiter-Glo ATP luminescence, 90 h; cytotoxicity (signal decrease), % at 8.35 µM; 5,600 compounds, 14% hits; AID 651742, 2012;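 active means mean signal decrease across replicates above about 35% based on untreated-well scatter, with enough replicates individually passing, limit read from the data; inconclusive means no rule stated though some were filed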
NIH3T3 tox 2: NIH/3T3 fibroblast cytotoxicity, confirmation, cytotoxicity control, cell-based, cherry-pick, single point, set 2 | shares compounds with T cruzi growth-1 | NIH/3T3 viability, CellTiter-Glo ATP luminescence, 90 h | inhibition, % at 24.9 µM | 5,600 compounds, 56% hits;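 active means mean loss of cell viability signal at or above a set limit, and enough replicates individually reaching it; inconclusive means meets only the mean limit or only the replicate share; inactive means meets neither condition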
Each line names hits and unclear results; the compound was inactive in the other large screens (follow-up assays come after a bar, where shown).

Cc1cccc(N(CC(=O)O)S(C)(=O)=O)c1C	none (no result: T cruzi growth-1, Pf Dd2 growth, KDM4C inh)
COCC(=O)Nc1ccc2c(c1)[C@H]1C[C@@H](CC(=O)NCc3ccc(-c4ccccc4)cc3)O[C@H](CO)[C@H]1O2	T cruzi growth-1 101.6 | T cruzi growth-2 inactive | T cruzi growth-3 inactive | 3T3 cytotox inactive | NIH3T3 tox 2 inactive
COc1ccc(OC)c(NC(=O)CC2NCCNC2=O)c1 (stereo unspecified)	none (no result: T cruzi growth-1, Pf Dd2 growth, KDM4C inh)
N#C[C@H]1[C@@H](c2ccc(C3=CCCCC3)cc2)[C@H](CO)N1C(=O)c1cccc(F)c1	none (no result: IDH1 mut inh)
CCN1CCCC1CNC(=O)C(NC(=O)c1ccc(C23CC4CC(CC(C4)C2)C3)cc1)C(C)C (stereo unspecified)	none (no result: T cruzi growth-1, Pf Dd2 growth, KDM4C inh)
CN1CCN(C(=S)SCC(=O)Nc2nc(=O)c3ccccc3s2)CC1	none (no result: T cruzi growth-1, Pf Dd2 growth, KDM4C inh)
Cc1ccc(C(=O)O)cc1NC(=O)COc1ccc(I)cc1	none (no result: T cruzi growth-1, Pf Dd2 growth, KDM4C inh)
CCCN(C)C[C@@H]1Oc2cc(C#Cc3cccc(F)c3)ccc2S(=O)(=O)N([C@H](C)CO)C[C@@H]1C	T cruzi growth-1 108 (no result: Pf Dd2 growth) | T cruzi growth-2 107 | T cruzi growth-3 inactive | 3T3 cytotox inactive | NIH3T3 tox 2 106
Cc1cccc(S(=O)(=O)NC(C(=O)O)C(C)C)c1 (stereo unspecified)	none (no result: T cruzi growth-1, Pf Dd2 growth, KDM4C inh)
COc1ccc(NC(=O)N2CCCCN3[C@@H](CO)[C@H](c4ccc(C#Cc5ccccc5)cc4)[C@@H]3C2)cc1	none (no result: IDH1 mut inh, KDM4C inh)
C[C@H]1CN([C@@H](C)CO)C(=O)c2cccc(NC(=O)c3ccncc3)c2O[C@H]1CN(C)Cc1ccc(-c2ccccc2)cc1	none
COc1ccccc1-c1ccc([C@H]2[C@@H](CO)N3CCCCN(C(=O)CN4CCOCC4)C[C@@H]23)cc1	T cruzi growth-1 inconclusive (no result: IDH1 mut inh) | T cruzi growth-2 inactive | T cruzi growth-3 inactive | 3T3 cytotox inactive | NIH3T3 tox 2 65
COc1ccc(-c2ccc([C@@H]3[C@H](CO)N4CCCCN(C(=O)NC(C)C)C[C@@H]34)cc2)cc1	T cruzi growth-1 109.4 (no result: IDH1 mut inh) | T cruzi growth-2 108.4 | T cruzi growth-3 inactive | 3T3 cytotox inactive | NIH3T3 tox 2 45.2
C[C@@H]1CCCCO[C@@H](CN(C)Cc2ccc3c(c2)OCO3)[C@H](C)CN([C@H](C)CO)C(=O)c2cc(NC(=O)Nc3ccc(F)cc3)ccc2O1	T cruzi growth-1 inconclusive (no result: IDH1 mut inh) | T cruzi growth-2 97 | T cruzi growth-3 100 | 3T3 cytotox inactive | NIH3T3 tox 2 104
Cc1noc(C)c1S(=O)(=O)N(C)C[C@@H]1OCCCC[C@@H](C)Oc2ccc(NS(=O)(=O)c3ccc(Cl)cc3)cc2C(=O)N([C@H](C)CO)C[C@H]1C	T cruzi growth-1 103.1 | T cruzi growth-2 105.3 | T cruzi growth-3 inactive | 3T3 cytotox inactive | NIH3T3 tox 2 inactive
C[C@H]1CN([C@@H](C)CO)C(=O)c2cccc(NC(=O)Nc3ccc(C(F)(F)F)cc3)c2O[C@H]1CN(C)S(=O)(=O)c1cccs1	none
CC(C)C#Cc1ccc2c(c1)O[C@@H](CN(C)Cc1ccccn1)[C@H](C)CN([C@@H](C)CO)S2(=O)=O	T cruzi growth-1 inconclusive (no result: IDH1 mut inh, KDM4C inh) | T cruzi growth-2 108 | T cruzi growth-3 inactive | 3T3 cytotox 55 | NIH3T3 tox 2 95
C[C@H](CO)N1C[C@H](C)[C@H](CN(C)C(=O)Nc2ccc(C(F)(F)F)cc2)Oc2ccc(NC(=O)C3CCCCC3)cc2C1=O	T cruzi growth-1 inconclusive | T cruzi growth-2 100 | T cruzi growth-3 inactive | 3T3 cytotox 44 | NIH3T3 tox 2 52
O=C(c1ccc2c(c1)OCO2)N1CCCCN2[C@H](CO)[C@@H](c3ccc(-c4ccccc4)cc3)[C@@H]2C1	T cruzi growth-1 115.0 (no result: IDH1 mut inh) | T cruzi growth-2 99.2 | T cruzi growth-3 inactive | 3T3 cytotox 52.3 | NIH3T3 tox 2 88.2
O=C(Nc1ccc(C(F)(F)F)cc1)Nc1ccc2c(c1)[C@@H]1C[C@@H](CC(=O)N3CCc4ccccc4C3)O[C@H](CO)[C@@H]1O2	T cruzi growth-1 138 | T cruzi growth-2 97 | T cruzi growth-3 inconclusive | 3T3 cytotox inactive | NIH3T3 tox 2 104
COc1ccc(-c2ccc([C@@H]3[C@H](C#N)N(C(=O)c4cccc(F)c4)[C@H]3CO)cc2)cc1	T cruzi growth-1 103.3 (no result: IDH1 mut inh) | T cruzi growth-2 105.3 | T cruzi growth-3 inactive | 3T3 cytotox inactive | NIH3T3 tox 2 30.7
C[C@H](CO)N1C[C@H](C)[C@H](CN(C)Cc2ccc(C(F)(F)F)cc2)OCCCC[C@H](C)Oc2ccc(NC(=O)C3CCCCC3)cc2C1=O	T cruzi growth-1 99 | T cruzi growth-2 inconclusive | T cruzi growth-3 111 | 3T3 cytotox inactive | NIH3T3 tox 2 55
Nc1nc(COc2cccc3cccnc23)nc(Nc2ccccc2)n1	none (no result: T cruzi growth-1, Pf Dd2 growth, KDM4C inh)
Cc1noc(C)c1S(=O)(=O)N(C)C[C@H]1OCCCC[C@H](C)Oc2ccc(NC(=O)Nc3ccc4c(c3)OCO4)cc2C(=O)N([C@H](C)CO)C[C@@H]1C	none
Cc1ccccc1-c1ccc2c(c1)O[C@H](CN(C)Cc1ccncc1)[C@@H](C)CN([C@@H](C)CO)S2(=O)=O	T cruzi growth-1 96.8, Pf Dd2 growth inconclusive, IDH1 mut inh 45.2 | T cruzi growth-2 99.2 | T cruzi growth-3 98.5 | 3T3 cytotox 40.8 | NIH3T3 tox 2 104.8
COCC#Cc1ccc2c(c1)O[C@H](CN(C)Cc1ccccn1)[C@H](C)CN([C@H](C)CO)S2(=O)=O	none
O=C(Nc1ccc(F)cc1)N1CCCCN2[C@@H](CO)[C@@H](c3ccc(-c4ccccc4F)cc3)[C@@H]2C1	T cruzi growth-1 103 (no result: IDH1 mut inh, KDM4C inh) | T cruzi growth-2 inactive | T cruzi growth-3 106 | 3T3 cytotox 106 | NIH3T3 tox 2 104
CCCC(=O)Nc1nc2c(ncn2C2O[C@H]3COP(=O)(O)O[C@@H]3[C@@H]2OC(=O)CCC)c(=O)[nH]1 (stereo partly specified)	none (no result: T cruzi growth-1, Pf Dd2 growth, KDM4C inh)
COc1cccc(-c2ccc3c(c2)O[C@H](CN(C)Cc2cncnc2)[C@H](C)CN([C@@H](C)CO)S3(=O)=O)c1	T cruzi growth-1 96.7 | T cruzi growth-2 inconclusive | T cruzi growth-3 inactive | 3T3 cytotox inactive | NIH3T3 tox 2 63.9
N#Cc1ccc(-c2ccc3c(c2)[C@H]2[C@H](CCN2C(=O)c2ccc4c(c2)OCO4)[C@H](CO)N3)cc1	none (no result: IDH1 mut inh)
